In ChEMBL document CHEMBL1149369, “Isolation, structure elucidation, total synthesis, and evaluation of new natural and synthetic ceramides on human SK-MEL-1 melanoma cells” (J Med Chem, 2006) one finds Activity and IC50 data, which are given here for five compounds.

Activity calls are given as the source filed them. No cut-off for these calls is given here.

Holding throughout (type): functional, cell-based
In assay [1] the test system is SK-MEL-1. In words: Apoptotic activity in human SK-MEL-1 cells measured as induction of poly ADP-ribose polymerase cleavage by Western blot analysis. The procedure, abridged:
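SK-MEL-1 cells exposed 12 h to 10 µM or 30 µM ceramides; untreated controls. Cells pelleted, washed in ice-cold PBS, lysed; SDS-PAGE and immunoblot with anti-PARP antibody that also detects the 85 kDa cleavage fragment.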

For assay [2], the system named is SK-MEL-1. In words: Apoptotic activity in human SK-MEL-1 cells measured as procaspase 8 cleavage by Western blot analysis. Summed up: (§1)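 Western blot for procaspase-8 and -9 in SK-MEL-1 cells cultured with 10 µM or 30 µM ceramides and harvested at 12 h.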
Assay [3] relates to SK-MEL-1. In words: Apoptotic activity in human SK-MEL-1 cells measured as procaspase 9 cleavage by Western blot analysis. Summed up:
as §1
A general note: In western blotting, separated proteins are transferred to a membrane and probed.

For assay [4], the system named is SK-MEL-1. In words: Apoptotic activity in human SK-MEL-1 cells measured as induction of DNA fragmentation. The procedure, abridged:
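SK-MEL-1 cells incubated 6 h or 12 h with 10-30 µM ceramides or untreated. 4 × 10^5 cells lysed in 50 mM Tris-HCl pH 8.0, 10 mM EDTA, 0.5% SDS, RNase A (37 °C, 1 h), then proteinase K (50 °C, 2 h). Phenol-chloroform-isoamyl alcohol extraction; 2% agarose gel in TAE at 40 V, 4 h; ethidium bromide staining, UV visualisation of ladders.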

Assay [5] has as its system SK-MEL-1. In words: Antiproliferative activity against human SK-MEL-1 cells by MTT assay. Summed up:
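SK-MEL-1 in RPMI 1640 + 10% heat-inactivated FBS, 37 °C, 5% CO2; resuspended in fresh medium 24 h before treatment. 1 × 10^4 exponentially growing cells exposed 72 h at 37 °C to graded concentrations (10 mM ethanol/dodecane 49:1 stocks; final solvent ≤0.5%, vehicle controls). MTT; OD 570 nm vs control; IC50 by curve fitting; two independent experiments, triplicate determinations.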
For orientation: Tetrazolium dyes change colour on reduction, which living cells bring about.

Take `CCCCCCCCCCCCCCCCCC[C@@H](OC(C)=O)[C@@H](OC(C)=O)[C@H](COC(C)=O)NC(=O)[C@@H](OC(C)=O)[C@@H](CCCCCCCCCCCCCCCCC)OC(C)=O`: the result with SK-MEL-1 [1], in the assay with SK-MEL-1 [2] and with SK-MEL-1 [3] was Active. Further, in the assay with SK-MEL-1 [4], the Activity result was “Dose-dependent effect”. In the assay with SK-MEL-1 [5], this compound returned an IC50 of 3.9 µM.
As for `CCCCCCCCCCCCCCCCCC[C@@H](OC(C)=O)C(=O)N[C@@H](COC(C)=O)[C@H](OC(C)=O)[C@@H](CCCCCCCCCCCCCCCCCC)OC(C)=O`, the outcome in the assay on SK-MEL-1 [1], in the assay with SK-MEL-1 [2] and with SK-MEL-1 [3] was Active. Also, the Activity entry in the assay on SK-MEL-1 [4] was “Dose-dependent effect”. In the assay with SK-MEL-1 [5], this compound showed an IC50 of 7.7 µM.
`CCCCCCCCCCCCCCCCCC[C@@H](OC(C)=O)[C@@H](OC(C)=O)[C@H](COC(C)=O)NC(=O)[C@@H](OC(C)=O)[C@H](CCCCCCCCCCCCCCCCC)OC(C)=O`: the result in the assay with SK-MEL-1 [1], in the assay on SK-MEL-1 [2] and in the assay with SK-MEL-1 [3] was Active. For the same compound, the Activity result in the assay with SK-MEL-1 [4] is “Dose-dependent effect”. In the assay on SK-MEL-1 [5], this compound registered a 50% inhibitory concentration (IC50) of 10.2 µM.
On to `CCCCCCCCCCCCCCCCCC[C@@H](OC(C)=O)[C@@H](OC(C)=O)[C@H](COC(C)=O)NC(=O)[C@H](OC(C)=O)[C@@H](CCCCCCCCCCCCCCCCC)OC(C)=O`, for which the result in the assay with SK-MEL-1 [1], with SK-MEL-1 [2] and in the assay on SK-MEL-1 [3] was Active. For the same compound, in the assay with SK-MEL-1 [4], the Activity entry is “Dose-dependent effect”. Besides, the IC50 with SK-MEL-1 [5] is 5.6 µM.
Regarding `CCCCCCCCCCCCCCCCCC[C@@H](OC(C)=O)[C@@H](OC(C)=O)[C@H](COC(C)=O)NC(=O)[C@H](OC(C)=O)[C@H](CCCCCCCCCCCCCCCCC)OC(C)=O`, the outcome with SK-MEL-1 [1], in the assay on SK-MEL-1 [2] and in the assay with SK-MEL-1 [3] was Active. In addition, in the assay with SK-MEL-1 [4], the Activity result is “Dose-dependent effect”. In the assay with SK-MEL-1 [5], this compound returned an IC50 of 7.1 µM.

In general, IC50 refers to the concentration needed to halve the response being measured. A high value points to weaker potency.
